Shown are actives, neighbours in structure and some others; about 3.8% of the full set was active somewhere.
Measles CPE: protection of cells from measles virus. protection (pct of control), % at 4 µM. 140,000 tested, 1.5% active. Measles virus-infected cells, CPE protection, absorbance; in the data active = protection mostly above about 24%, no sharp cut-off; inactive = mostly below about 26%
BB579 growth dn: reduces growth of yeast BB579 in restrictive medium; S. cerevisiae BB579 growth, OD615, 48 h; inhibition, % at 10 µM; 140,000 tested, 0.51% active;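 active = inhibition above a set limit, 3 SD over the mean compound inhibition, cut at about 44% in these data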
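System: Saccharomyces cerevisiae DeaD strain BB579, replicative lifespan model yeast. Buffer or medium: restrictive glucose-based CSMM-D medium. Doses: one dose, 10 µM compound with 0.25% DMSO. Timing: 4 h preincubation and 48 h exposure at 30 °C. Detection: turbidity as optical density at 615 nm. Benchmarks: amphotericin B 10 µg/mL, positive.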
sdo1 growth: compounds rescuing growth of sdo1-depleted yeast, bone marrow failure model; z-score at 10 µM; AID 817; 140,000 tested, 0.21% active; S. cerevisiae sdo1-depleted JHY4D growth rescue, OD600 30 h; hits give high values; pdr5 snq2 efflux-pump mutant strain;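 active = z-score above 3 at both the 24 hr and the 30 hr optical density reads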;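 also: z-score against mean and SD of all compound wells on the same plate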
Yeast lifespan up: yeast lifespan extension; inhibition of the nicotinamide effect, % at 10 µM; S. cerevisiae growth with nicotinamide, OD615; deaD strain in restrictive glucose medium; AID 775; 130,000 tested, 0.68% active;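 active = inhibition above a set limit, placed 3 SD over the median of all compounds, cut at about 26% in these data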;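 also: 0% = nicotinamide-treated wells and 100% = cells grown without nicotinamide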
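Buffer or medium: CSMM-D glucose medium, restrictive; test system: modified budding yeast, DeaD strain; compound: single dose 10 µM compound, 0.25% DMSO; schedule: culture preincubation 4 h, compound exposure 48 h, both 30 °C; detection: optical density (absorbance) at 615 nm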
RAM network inh: blocks the yeast RAM network. S. cerevisiae dse1pr::URA3 reporter, 5-FOA growth OD615, 2 d; analog-sensitive cbk1-as2 kinase mutant strain. inhibition, % at 50 µM. 190,000 tested, 1.8% active. AID 868;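 active = inhibition above a set limit, 3 SD over mean compound inhibition, cut at about 8.4% in these data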;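 also: 0% = DMSO-only wells with no growth and 100% = 10 µM 1-NA-PP1 full growth; inhibition rescues growth on 5-FOA so higher OD means more RAM inhibition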
Numbers without * were called inactive; x = not tested or not shown.

SMILES	Measles CPE	BB579 growth dn	sdo1 growth	Yeast lifespan up	RAM network inh
Cc1ccc(NC(=S)NCC(C)CSc2ccc(Cl)cc2)cc1 (centres undefined)	x	x	x	x	2
COc1ccccc1Nc1nc(N)nc(CSc2ncccn2)n1	2	-21	-0.03	-5	0
O=C(NCCc1ccccc1)C1CCN(S(=O)(=O)c2cccc3nsnc23)CC1	49*	-40	-0.26	-7	3
CCOC(=O)CNC(=S)N(Cc1cccs1)C1CCCCC1	20	-19	0.28	2	0
CCOc1ccc(Br)cc1-c1noc(-c2cccs2)n1	22	-33	-0.73	-19	8.8*
CCOC(=O)c1c(C2CC2)csc1NC(C)=O	36*	-6	-0.79	-10	-1
CCCN(CCC)c1ncnc2c1cnn2-c1ccc(OC)cc1	92*	-65	-0.67	-21	-1
Cc1cc(C)cc(CC2CC(=O)N(c3ccc(Cl)cn3)C2=O)c1 (centres undefined)	12	-25	-0.8	43*	0
O=C1C2CCCN2C(c2cccs2)N1c1ccc(Cl)cc1 (centres undefined)	25*	-39	-0.25	-5	1
COc1ccc(-n2c(C)cc(/C=C3/SC(=S)N(C)C3=O)c2C)cc1	12	-52	-1	0	3
[N-]=[N+]=CC(=O)C(Cc1ccccc1)N1C(=O)c2ccccc2C1=O (centres undefined)	9	-12	-0.37	34*	2
CCOc1cccc(-c2nn(-c3ccccc3)cc2/C=C(/C#N)C(=O)NCCCn2ccnc2)c1	3	-60	0.16	-4	6
CCOC(=O)c1sc2ccccc2c1OC(=O)c1ccccc1OC	9	-26	-0.71	16	10*
CCn1c(=O)c(C(=O)Nc2ccsc2C(=O)OC)c(O)c2ccccc21	4	-9	-1.5	9	2
O=C(Nc1cnccn1)Nc1ccc(Cl)cc1Cl	x	x	x	x	2
CCOC(=O)Cn1c(S(=O)(=O)Cc2ccc(F)cc2)nc(-c2ccccc2)c1-c1ccccc1	52*	-36	-0.62	-6	4
C#CCNC(=O)C1=C[C@@H](c2ccc(Br)cc2)C[C@@H](OCc2ccc(CO)cc2)O1	x	x	x	x	8
Cc1cnc(NC(=O)C2(c3ccccc3)CC2)s1	x	x	x	x	-1
O=C(N/N=C/c1ccc(Br)s1)c1c[nH]c2ccccc12	7	-8	-0.76	-7	0
O=C1NC(=O)/C(=C\c2ccc(OCc3cnc(Cl)s3)cc2)S1	x	x	x	x	3
COc1ccc(-c2c(C)nn(-c3ccccc3)c2N)cc1OC	4	-12	-0.09	x	1
COc1cccc(NC(=O)CSc2nnc(-c3cccc(OC(C)C)c3)n2N)c1	8	-40	-0.69	-6	11*
C#CC[N+](C)(C)CCCCCCCCCC	28*	8	0.5	-5	-1
Cc1nn(-c2cc(N(S(C)(=O)=O)S(C)(=O)=O)c(Cl)cc2Cl)c(=O)n1C	3	-4	0.1	2	2
Cc1cc(O)c(/C=N/Nc2ccccc2Cl)c(=O)o1	2	98*	-2.6	-32	0
SMILES	Measles CPE	BB579 growth dn	sdo1 growth	Yeast lifespan up	RAM network inh
COc1ccccc1NC(=O)c1ccc(NC(=O)CN2CCCC2)cc1	x	x	x	x	1
CCc1ccc(C(=O)Cn2ncc(Cl)c(Cl)c2=O)cc1	2	-20	-1.4	-2	4
O=C(O)c1ccc(Br)c(S(=O)(=O)N2CCCC2)c1	5	-37	1.1	-29	3
O=C1CCN2C=Nc3cccc4ccc1c2c34	12	57*	0.78	-12	1
COc1ccc(C2=NN(c3nc(-c4ccccc4)c(CC(=O)O)s3)C(c3ccco3)C2)cc1 (centres undefined)	5	-13	-0.88	31*	4
CCOC(=O)C1Cc2ccccc2CN1 (centres undefined)	2	-37	-0.24	-2	2
O=C1C(c2ccncc2)=C(O)c2ccccc21	12	-22	0.77	-10	0
COc1ccc(C)cc1S(=O)(=O)N(CC(=O)Nc1cccc([N+](=O)[O-])c1)c1ccc(C)c(C)c1	50*	-37	-0.93	8	3
Cn1c(Cn2cnc3ccccc32)nnc1SCC(=O)CC(=O)Nc1ccccc1	19	-36	1.1	-6	-1
Cc1ccc(C(=O)N(C)CC(=O)Nc2ccc(F)c(F)c2F)o1	x	x	x	x	0
O=C(CCc1ccccc1)NNC(=O)Cc1ccccc1	x	x	x	x	0
